IC50 data for three compounds are collected here from ChEMBL document CHEMBL1128374, “Preparation and in vitro activities of ethers of [D-serine]8-cyclosporin” (J Med Chem, 1995).

Values after ≈ are worked out from the molar mass of the structure shown.

Assay type in all cases: functional
The species entered for assay [1] is Mus musculus. The assay is described as follows: In vitro inhibition of interleukin-2 (IL-2) production induced by stimulating lymphocytes derived from mouse spleens with the […]. Conditions: Spleen. An outline of the steps: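 Compounds added with concanavalin A to the primary culture; supernatants collected at 48 h. IL-2 content measured by growth of IL-2-dependent CTLL cells, read as tritiated thymidine incorporation after 48 h. IC50 determined, with cyclosporin A run in parallel.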

For assay [2], the species on record is Mus musculus. The assay is described as follows: In vitro efficacy on humoral immune response by Mishell-Dutton assay (MD). An outline of the steps:
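Spleen lymphocytes from female OF1 mice (ca. 10 x 10^6) cultured 3 days with sheep erythrocytes (ca. 30 x 10^6) and test compound. Cells then plated on agar with fresh erythrocytes; plaques form by complement lysis. Read-out is the count of antibody-producing plaque-forming cells. Cyclosporin A run in parallel.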

The species entered for assay [3] is Mus musculus. Put plainly: In vitro efficacy to suppress lymphocyte proliferation as measured by the incorporation of a labeled precursor ([3H]- thymidine) into DNA in Mixed Lymphocyte reaction (MLR). An outline of the steps:
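Cells from spleens of female CBA mice aged 8–10 weeks (ca. 5 x 10^5). Compounds made up at 20 mg/mL in 9:1 (v/v) ethanol/Tween 80, then diluted in saline before adding to medium. Four concentrations per compound across 1.8–1000 ng/mL, in triplicate cultures. IC50 is the calculated concentration giving 50% inhibition of proliferation. Cyclosporin A run in parallel as control.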

For orientation: IC50 means the point on the concentration scale where inhibition reaches its midpoint.

With `C/C=C/C[C@@H](C)[C@@H](O)[C@H]1C(=O)N[C@@H](CC)C(=O)N(C)CC(=O)N(C)[C@@H](CC(C)C)C(=O)N[C@@H](C(C)C)C(=O)N(C)[C@@H](CC(C)C)C(=O)N[C@@H](C)C(=O)N[C@H](COCCOCCO)C(=O)N(C)[C@@H](CC(C)C)C(=O)N(C)[C@@H](CC(C)C)C(=O)N(C)[C@@H](C(C)C)C(=O)N1C`, the IC50 in assay [1] was 0.075 µg/mL (≈ 0.0574 µM); in assay [2], 0.035 µg/mL (≈ 0.0268 µM); in assay [3], 0.17 µg/mL (≈ 0.13 µM).

As for `C/C=C/C[C@@H](C)[C@@H](O)[C@H]1C(=O)N[C@@H](CC)C(=O)N(C)CC(=O)N(C)[C@@H](CC(C)C)C(=O)N[C@@H](C(C)C)C(=O)N(C)[C@@H](CC(C)C)C(=O)N[C@@H](C)C(=O)N[C@H](COCC(C)CO)C(=O)N(C)[C@@H](CC(C)C)C(=O)N(C)[C@@H](CC(C)C)C(=O)N(C)[C@@H](C(C)C)C(=O)N1C` (some centres undefined), the IC50 in assay [1] came out at 0.017 µg/mL (≈ 0.0132 µM); in assay [2] it was 0.024 µg/mL (≈ 0.0186 µM); in assay [3], 0.013 µg/mL (≈ 0.0101 µM).

Take `C/C=C/C[C@@H](C)[C@@H](O)[C@H]1C(=O)N[C@@H](CC)C(=O)N(C)CC(=O)N(C)[C@@H](CC(C)C)C(=O)N[C@@H](C(C)C)C(=O)N(C)[C@@H](CC(C)C)C(=O)N[C@@H](C)C(=O)N[C@H](COCCO)C(=O)N(C)[C@@H](CC(C)C)C(=O)N(C)[C@@H](CC(C)C)C(=O)N(C)[C@@H](C(C)C)C(=O)N1C` [OXECLOSPORIN]: the results for the IC50 in assay [1], in assay [2] and in assay [3] were 0.006 µg/mL (≈ 0.00475 µM), 0.018 µg/mL (≈ 0.0143 µM) and under 0.008 µg/mL, respectively.
